According to ChEMBL document CHEMBL1155063 (Bioorg Med Chem, 2008):

Key:
[1] = tested on: OVCAR-3; experiment: Cytotoxicity against human OVCAR-3 cells at 10 uM after 48 hrs by MTT assay; assay type: functional; settings: OVCAR-3, 48 h
Procedure, shortened: (§1)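 Single-dose screen on the NCI 60-cell-line panel, run to the Developmental Therapeutics Program protocol (one-dose mean graph). Each value is the growth percentage of treated cells against untreated control cells.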

[2] = tested on: UO-31; experiment: Cytotoxicity against human UO31 cells at 10 uM after 48 hrs by MTT assay; assay type: functional; settings: UO-31, 48 h, values are per cent of control
Procedure, shortened: (§2)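 Single-dose screen in the NCI 60-cell-line panel, run according to the Developmental Therapeutics Program protocol (one-dose mean graph). The result is the growth percentage of treated cells relative to untreated control cells.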

[3] = tested on: SK-MEL-2; experiment: Cytotoxicity against human SK-MEL-2 cells at 10 uM after 48 hrs by MTT assay; assay type: functional; settings: SK-MEL-2, 48 h, values are per cent of control; procedure, shortened: as §1
[4] = tested on: NCI-H23; experiment: Cytotoxicity against human NCI-H23 cells at 10 uM after 48 hrs by MTT assay; assay type: functional; settings: NCI-H23, 48 h; procedure, shortened: as §1
[5] = tested on: MCF7; experiment: Cytotoxicity against human MCF7 cells at 10 uM after 48 hrs by MTT assay; assay type: functional; settings: MCF7, 48 h, values are per cent of control; procedure, shortened: as §1
[6] = tested on: HCT-116; experiment: Growth percent of human HCT116 cells at 10 uM after 48 hrs by MTT assay; settings: HCT-116, 48 h
[7] = tested on: NCI-H322M; experiment: Cytotoxicity against human NCI-H322M cells at 10 uM after 48 hrs by MTT assay; assay type: functional; procedure, shortened: as §1
[8] = tested on: MOLT-4; experiment: Cytotoxicity against human MOLT4 cells at 10 uM after 48 hrs by MTT assay; assay type: functional; settings: MOLT-4, 48 h; procedure, shortened: as §1
[9] = tested on: OVCAR-8; experiment: Cytotoxicity against human OVCAR8 cells at 10 uM after 48 hrs by MTT assay; assay type: functional; settings: OVCAR-8, 48 h; procedure, shortened: as §1
[10] = tested on: SF-268; experiment: Cytotoxicity against human SF268 cells at 10 uM after 48 hrs by MTT assay; assay type: functional; settings: SF-268, 48 h, values are per cent of control; procedure, shortened: as §1
[11] = tested on: COLO 205; experiment: Cytotoxicity against human COLO205 cells at 10 uM after 48 hrs by MTT assay; assay type: functional; settings: COLO 205, 48 h, values are per cent of control; procedure, shortened: as §1
[12] = tested on: OVCAR-4; experiment: Cytotoxicity against human OVCAR4 cells at 10 uM after 48 hrs by MTT assay; assay type: functional; settings: OVCAR-4, 48 h; procedure, shortened: as §1
[13] = tested on: EKVX; experiment: Cytotoxicity against human EKVX cells at 10 uM after 48 hrs by MTT assay; assay type: functional; procedure, shortened: as §1
[14] = tested on: SR; experiment: Cytotoxicity against human SR cells at 10 uM after 48 hrs by MTT assay; assay type: functional; procedure, shortened: as §2
[15] = tested on: Malme-3M; experiment: Cytotoxicity against human MALME3M cells at 10 uM after 48 hrs by MTT assay; assay type: functional; settings: values are per cent of control; procedure, shortened: as §1
[16] = tested on: HL-60; experiment: Cytotoxicity against human HL60 cells at 10 uM after 48 hrs by MTT assay; assay type: functional; settings: HL-60, 48 h; procedure, shortened: as §1
[17] = tested on: TK-10; experiment: Cytotoxicity against human TK10 cells at 10 uM after 48 hrs by MTT assay; assay type: functional; settings: TK-10, 48 h, values are per cent of control; procedure, shortened: as §2
[18] = tested on: Hs-578T; experiment: Cytotoxicity against human HS578T cells at 10 uM after 48 hrs by MTT assay; assay type: functional; settings: values are per cent of control; procedure, shortened: as §1
[19] = tested on: MDA-MB-435; experiment: Cytotoxicity against human MDA-MB-435 cells at 10 uM after 48 hrs by MTT assay; assay type: functional; settings: MDA-MB-435, 48 h; procedure, shortened: as §1
[20] = tested on: K562; experiment: Cytotoxicity against human K562 cells at 10 uM after 48 hrs by MTT assay; assay type: functional; settings: K562, 48 h; procedure, shortened: as §1
[21] = tested on: CCRF-CEM; experiment: Cytotoxicity against human CCRF-CEM cells at 10 uM after 48 hrs by MTT assay; assay type: functional; procedure, shortened: as §1
[22] = biological target: T1, Telomerase reverse transcriptase (Homo sapiens, UniProt O14746); experiment: Effect on human TERT expressed in BJ1 cells at 100 uM after 24 hrs by SEAP assay relative to control; settings: BJ
[23] = tested on: HOP-92; experiment: Cytotoxicity against human HOP92 cells at 10 uM after 48 hrs by MTT assay; assay type: functional; settings: HOP-92, 48 h; procedure, shortened: as §1
[24] = biological target: T1, Telomerase reverse transcriptase; experiment: Effect on human TERT expressed in BJ1 cells at 1 uM after 24 hrs by SEAP assay realtive to control; settings: BJ
[25] = tested on: T47D; experiment: Cytotoxicity against human T47D cells at 10 uM after 48 hrs by MTT assay; assay type: functional; procedure, shortened: as §2
[26] = tested on: RPMI-8226; experiment: Cytotoxicity against human RPMI-8226 cells at 10 uM after 48 hrs by MTT assay; assay type: functional; settings: RPMI-8226, 48 h; procedure, shortened: as §1
[27] = Cytotoxicity against human TERT immortalized BJ1 cells at 10 uM after 48 hrs by MTT assay relative to control; assay type: cell-based, BJ
Procedure, shortened: (§3)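 hTERT-immortalized BJ1 fibroblasts were grown in DMEM with 10% FCS, 1 mM pyruvate and 4 mM […]. Cells (about 2 × 10^3 per well) were seeded and held 24 h at 37 °C. Compounds were freshly dissolved in DMSO, diluted into medium and left on the cells 48 h. MTT was added for 4 h, then SDS/DMF lysis buffer for 16 h. Absorbance was read at 550 nm and expressed relative to untreated cells (100%).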

[28] = tested on: NCI-H460; experiment: Growth percent of human NCI-H460 cells at 10 uM after 48 hrs by MTT assay; settings: NCI-H460, 48 h
[29] = tested on: UACC-257; experiment: Cytotoxicity against human UACC257 cells at 10 uM after 48 hrs by MTT assay; assay type: functional; settings: UACC-257, 48 h, values are per cent of control; procedure, shortened: as §2
[30] = biological target: T1, Telomerase reverse transcriptase; experiment: Effect on human TERT expressed in H1299 cells at 100 uM after 24 hrs by SEAP assay relative to control
[31] = tested on: NCI-H226; experiment: Cytotoxicity against human NCI-H226 cells at 10 uM after 48 hrs by MTT assay; assay type: functional; settings: NCI-H226, 48 h; procedure, shortened: as §1
[32] = Cytotoxicity against human TERT immortalized BJ1 cells at 100 uM after 48 hrs by MTT assay relative to control; assay type: cell-based, BJ; procedure, shortened: as §3
[33] = biological target: T1, Telomerase reverse transcriptase; experiment: Effect on human TERT expressed in H1299 cells at 10 uM after 24 hrs by SEAP assay relative to control
[34] = tested on: 786-0; experiment: Cytotoxicity against human 786-0 cells at 10 uM after 48 hrs by MTT assay; assay type: functional; settings: 786-0, 48 h; procedure, shortened: as §1
[35] = tested on: SNB-75; experiment: Cytotoxicity against human SNB75 cells at 10 uM after 48 hrs by MTT assay; assay type: functional; settings: SNB-75, 48 h, values are per cent of control; procedure, shortened: as §2
[36] = Cytotoxicity against human CAK1-1 cells at 10 uM after 48 hrs by MTT assay; assay type: functional; settings: CAK1-1, 48 h; procedure, shortened: as §1
[37] = tested on: UACC-62; experiment: Cytotoxicity against human UACC62 cells at 10 uM after 48 hrs by MTT assay; assay type: functional; settings: UACC-62, 48 h, values are per cent of control; procedure, shortened: as §2

T1 sequence (O14746 whole entry): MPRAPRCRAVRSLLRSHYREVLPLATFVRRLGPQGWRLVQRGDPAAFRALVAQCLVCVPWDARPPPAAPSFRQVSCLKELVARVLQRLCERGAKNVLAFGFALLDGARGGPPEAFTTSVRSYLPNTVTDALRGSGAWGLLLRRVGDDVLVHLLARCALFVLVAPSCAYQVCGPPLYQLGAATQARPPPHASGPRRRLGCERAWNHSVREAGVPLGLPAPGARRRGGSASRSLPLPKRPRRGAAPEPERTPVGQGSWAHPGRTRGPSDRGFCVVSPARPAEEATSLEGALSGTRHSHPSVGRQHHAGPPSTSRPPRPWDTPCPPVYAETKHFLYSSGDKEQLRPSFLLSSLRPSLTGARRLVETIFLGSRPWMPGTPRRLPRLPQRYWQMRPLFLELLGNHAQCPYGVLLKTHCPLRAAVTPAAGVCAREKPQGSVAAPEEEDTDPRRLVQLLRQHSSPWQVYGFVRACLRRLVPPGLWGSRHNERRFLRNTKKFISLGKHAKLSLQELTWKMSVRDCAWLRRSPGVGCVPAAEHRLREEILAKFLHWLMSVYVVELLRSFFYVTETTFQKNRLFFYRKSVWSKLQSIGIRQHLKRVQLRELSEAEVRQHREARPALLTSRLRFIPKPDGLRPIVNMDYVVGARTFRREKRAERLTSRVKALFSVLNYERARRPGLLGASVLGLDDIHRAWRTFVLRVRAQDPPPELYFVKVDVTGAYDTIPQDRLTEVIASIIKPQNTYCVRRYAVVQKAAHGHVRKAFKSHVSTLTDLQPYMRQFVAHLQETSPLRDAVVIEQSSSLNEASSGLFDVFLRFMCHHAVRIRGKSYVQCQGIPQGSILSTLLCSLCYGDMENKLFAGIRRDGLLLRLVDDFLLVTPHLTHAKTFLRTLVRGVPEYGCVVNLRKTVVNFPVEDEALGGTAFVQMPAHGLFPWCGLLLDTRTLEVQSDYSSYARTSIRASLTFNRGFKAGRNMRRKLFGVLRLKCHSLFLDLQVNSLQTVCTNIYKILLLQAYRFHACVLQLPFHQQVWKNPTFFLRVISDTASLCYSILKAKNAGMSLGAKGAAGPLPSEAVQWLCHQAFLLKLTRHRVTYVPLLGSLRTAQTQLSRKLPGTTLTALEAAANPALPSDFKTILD

| Compound | growth percent at 10 µM [1] | growth, % of control at 10 µM [2] | growth, % of control at 10 µM [3] | growth percent at 10 µM [4] | growth, % of control at 10 µM [5] | growth percent at 10 µM [6] | growth percent at 10 µM [7] | growth percent at 10 µM [8] | growth percent at 10 µM [9] | growth, % of control at 10 µM [10] | growth, % of control at 10 µM [11] | growth percent at 10 µM [12] | growth percent at 10 µM [13] | growth percent at 10 µM [14] | growth, % of control at 10 µM [15] | growth percent at 10 µM [16] | growth, % of control at 10 µM [17] | growth, % of control at 10 µM [18] | growth percent at 10 µM [19] | growth percent at 10 µM [20] | further results |
| --- | --- | --- | --- | --- | --- | --- | --- | --- | --- | --- | --- | --- | --- | --- | --- | --- | --- | --- | --- | --- | --- |
| CCN(CC)CCC(=O)Nc1ccc2c(c1)C(=O)c1cc(NC(=O)CCN(CC)CC)ccc1C2=O | 10.4% | -31.5% | -60.4% | 30.3% | 9.34% | -32.5% | 44.8% | 5.42% | 4.3% | 35.2% | -49.7% | 24.9% | 60% | -0.39% | 62.4% | 14% | 17.2% | -23.8% | 71.1% | 8.1% | growth percent at 10 µM [21]: -6.02%; residual activity [22]: 37%; growth percent at 10 µM [23]: 9.7%; residual activity [24]: 84%; growth percent at 10 µM [25]: 68.6%; growth percent at 10 µM [26]: -29%; viability at 48 h, 10 µM [27]: 55%; growth percent at 10 µM [28]: 9.5%; growth, % of control at 10 µM [29]: -14.5%; residual activity [30]: 26%; growth percent at 10 µM [31]: 49.9%; viability at 48 h, 100 µM [32]: 36%; residual activity [33]: 35%; growth percent at 10 µM [34]: 24.7%; growth, % of control at 10 µM [35]: 46.6%; growth percent at 10 µM [36]: 3.27%; growth, % of control at 10 µM [37]: 44.5% |
| CN(C)CC(=O)Nc1ccc2c(c1)C(=O)c1cc(NC(=O)CN(C)C)ccc1C2=O | 43.6% | -82.5% | -30.4% | 51.8% | 7.92% | 19.1% | 32.4% | 29.1% | 32.3% | 64.9% | -73.6% | 45.7% | 102% | -46.5% | 96.2% | -65% | 73.5% | -6.11% | 68.4% | 34.9% | growth percent at 10 µM [21]: -13.2%; residual activity [22]: 3%; growth percent at 10 µM [23]: 56.1%; residual activity [24]: 96%; growth percent at 10 µM [25]: 24.6%; growth percent at 10 µM [26]: 35%; viability at 48 h, 10 µM [27]: 45%; growth percent at 10 µM [28]: 5.01%; growth, % of control at 10 µM [29]: -1.84%; residual activity [30]: 21%; growth percent at 10 µM [31]: 89.1%; viability at 48 h, 100 µM [32]: 39%; residual activity [33]: 40%; growth percent at 10 µM [34]: 68.6%; growth, % of control at 10 µM [35]: 76.1%; growth percent at 10 µM [36]: 59.3%; growth, % of control at 10 µM [37]: 22.3% |
